# Assay outcomes as filed in PubChem BioAssay.
# Only a selection was taken, and hits are over-represented in it overall.
# IDH1 R132H inh: inhibitors of human IDH1 R132H; O75874; IDH1 R132H reductase, diaphorase/resazurin fluorescence, 60 min; inhibition, % at 10 µM; 0.18% of 70,000 active; AID 624101; in the data active means inhibition above about 34%; inconclusive means no clear call, values can overlap the other calls; inactive means below about 11%;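 further: 0% = DMSO and 100% = no enzyme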
# T cruzi growth-1: T. cruzi proliferation inhibition | T. cruzi beta-gal in NIH3T3, GalScreen luminescence, 90 h | 5.9% of 77,000 active | inhibition, % at 8.34 µM;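 active means mean inhibition above about 93%, with at least 55% of replicates each passing it, limit read from the data, passing the limit was not always enough; inconclusive means only one of those two conditions holds; inactive means neither condition holds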
# GASC1 inh: KDM4C (human) demethylase inhibition; GST-KDM4C 2-372, H3K9me3 peptide, LANCE TR-FRET; AID 720574; 0.15% of 96,000 active; inhibition, % at 12.5 µM;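 active means mean replicate inhibition above about 25%, with at least 55% of replicates also reaching it, limit read from the data, passing the limit was not always enough; inconclusive means only one of those two conditions met; inactive means neither condition met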
# Target sequence (Q9H3R0 2-372 limits assumed): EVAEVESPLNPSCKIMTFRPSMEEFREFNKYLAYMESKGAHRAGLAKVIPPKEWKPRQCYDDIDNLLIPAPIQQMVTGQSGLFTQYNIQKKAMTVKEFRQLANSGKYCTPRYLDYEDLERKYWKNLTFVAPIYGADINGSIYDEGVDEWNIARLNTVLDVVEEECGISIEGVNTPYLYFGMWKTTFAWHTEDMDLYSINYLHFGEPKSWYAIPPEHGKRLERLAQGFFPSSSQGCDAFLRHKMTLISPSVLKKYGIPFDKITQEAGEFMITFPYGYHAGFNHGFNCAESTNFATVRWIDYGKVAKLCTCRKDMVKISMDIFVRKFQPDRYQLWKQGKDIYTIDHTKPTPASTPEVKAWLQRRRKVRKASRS
#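 System: N-terminal GST-fused human GASC-1 (KDM4C) fragment, residues 2-372 / Amount: 10 nM GST-KDM4C in enzyme reaction / Also added: H3K9me3 peptide with Fe(II)/2OG / Times: 30 min demethylation and 1 h detection at room temperature / Signal: LANCE TR-FRET / Read-out basis: Fall in 671/618 emission ratio as inhibition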
# T cruzi growth-2: inhibitors of T. cruzi proliferation | inhibition, % at 8.35 µM | AID 651739 | 72% of 5,600 active | shares compounds with T cruzi growth-1 | T. cruzi beta-gal in NIH3T3, GalScreen luminescence, 90 h;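 active means mean replicate inhibition above about 95% and at least 55% of replicates individually reaching it, limit read from the data; inconclusive means only one of the two criteria is met; inactive means neither criterion is met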
# T cruzi growth-3: inhibitors of T. cruzi proliferation | 21% of 5,600 active | shares compounds with T cruzi growth-1 | T. cruzi beta-gal in NIH3T3, GalScreen luminescence, 90 h | inhibition, % at 2.09 µM;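 active means mean inhibition above about 95%, with at least 55% of replicates also reaching it, limit read from the data; inconclusive means meets just one of the two conditions; inactive means meets neither condition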;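 further: plate controls were neutral control median for no effect and positive control median for full effect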
# 3T3 cytotox: NIH/3T3 (mouse) viability loss. cytotoxicity (signal decrease), % at 8.35 µM. AID 651742. NIH/3T3 viability, CellTiter-Glo ATP luminescence, 90 h. 14% of 5,600 active. shares compounds with T cruzi growth-1;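 active means mean signal decrease across replicates above about 35% based on untreated-well scatter, with enough replicates individually passing, limit read from the data; inconclusive means no rule stated though some were filed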;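 further: 0% = median of neutral control wells and 100% = median of positive control wells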
# NIH3T3 tox 2: kills mouse NIH/3T3 fibroblasts. shares compounds with T cruzi growth-1. NIH/3T3 viability, CellTiter-Glo ATP luminescence, 90 h. inhibition, % at 24.9 µM. 56% of 5,600 active. AID 651744;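 active means mean loss of cell viability signal at or above a set limit, and enough replicates individually reaching it; inconclusive means meets only the mean limit or only the replicate share; inactive means meets neither condition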;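 further: 0% = median of neutral control wells and 100% = median of positive control wells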
# * marks the source's active call; other numbers are inactive results; ? = inconclusive; nt = no result given.
SMILES,IDH1 R132H inh,T cruzi growth-1,GASC1 inh,T cruzi growth-2,T cruzi growth-3,3T3 cytotox,NIH3T3 tox 2
C[C@@H]1CCCCO[C@H](CN(C)Cc2ccc(C(F)(F)F)cc2)[C@H](C)CN([C@@H](C)CO)C(=O)c2cc(NC(=O)Nc3cccc4ccccc34)ccc2O1,nt,?,-1,103*,109*,?,17
COc1ccc(NC(=O)N2CCCCN3[C@H](CO)[C@@H](c4ccc(C#Cc5ccccc5)cc4)[C@H]3C2)cc1,nt,107*,nt,96*,104*,91*,104*
COc1ccc(CN(C)C[C@H]2OCCCC[C@@H](C)Oc3ccc(NC(=O)Nc4ccc(OC)cc4)cc3C(=O)N([C@H](C)CO)C[C@@H]2C)cc1,1,38,nt,nt,nt,nt,nt
CN(C)C(=O)c1cccc(-c2ccc3c(c2)[C@H]2[C@H](CCN2C(=O)c2cnccn2)[C@@H](CO)N3)c1,nt,83,1,nt,nt,nt,nt
C[C@H](CO)N1C[C@H](C)[C@@H](CN(C)Cc2cncnc2)Oc2ncc(/C=C/c3ccccc3)cc2C1=O,79*,62,52*,nt,nt,nt,nt
COC(=O)CCCCCCC(=O)N/N=C/c1ccc(O)cc1Br,0,nt,nt,nt,nt,nt,nt
CC(=O)O[C@@H]1[C@@H](O)[C@H](C)O[C@@H](Oc2c(-c3ccc(O)cc3)oc3cc(O[C@@H]4O[C@@H](C)[C@H](O)[C@@H](O)[C@H]4O)cc(O)c3c2=O)[C@@H]1O,0,nt,nt,nt,nt,nt,nt
C[C@@H]1CN([C@@H](C)CO)C(=O)c2cc(NC(=O)Nc3cccc4ccccc34)ccc2O[C@@H](C)CCCCO[C@@H]1CN(C)Cc1ccc2c(c1)OCO2,-2,102*,-1,110*,75,13,23
FC(F)(F)Oc1ccc(Nc2n[nH]c(=S)s2)cc1,7,nt,nt,nt,nt,nt,nt
COc1cccc(S(=O)(=O)N(C)C[C@@H]2Oc3ncc(C#CC(C)C)cc3C(=O)N([C@@H](C)CO)C[C@H]2C)c1,-34,88,-1,nt,nt,nt,nt
CC(=O)N1[C@@H](CO)[C@@H](c2ccccc2)[C@@H]1CN(CC1CCC1)C(=O)CN(C)C,nt,98*,-2,30,-18,8,22
COc1ccc(S(=O)(=O)Nc2cccnc2)cc1C(=O)O,0,nt,nt,nt,nt,nt,nt
O=C(C[C@@H]1CC[C@@H]2[C@H](COC[C@@H](O)CN2S(=O)(=O)c2ccccc2)O1)Nc1ccc(-c2ccccc2)cc1,nt,104*,-2,117*,72,17,20
CC1=CCC(C(C)(C)O[C@@H]2O[C@H](C)[C@@H](O)[C@H](O)[C@H]2O)CC1 (stereo partly specified),0,nt,nt,nt,nt,nt,nt
CCC(=O)c1c(OCC(N)=O)ccc2c(C)cc(=O)oc12,1,nt,nt,nt,nt,nt,nt
CC(C)[C@@H]1COCc2cn(nn2)CC[C@H](C)C(=O)N1,nt,nt,2,nt,nt,nt,nt
COc1ccc(S(=O)(=O)Nc2ccc3c(c2)C(=O)N([C@H](C)CO)C[C@@H](C)[C@H](CN(C)S(=O)(=O)c2ccc(F)cc2)OCCCC[C@H](C)O3)cc1,nt,71,-1,nt,nt,nt,nt
COC(=O)c1ccc(C)c(NC(=O)COc2ccccc2C)c1,0,nt,nt,nt,nt,nt,nt
C[C@H](CO)N1C[C@H](C)[C@@H](CN(C)CC2CCCCC2)OCCCC[C@H](C)Oc2ccc(N(C)C)cc2C1=O,-2,99*,1,110*,83,-11,14
COc1ccc(NC(=O)Nc2ccc3c(c2)C(=O)N([C@@H](C)CO)C[C@H](C)[C@H](CN(C)C(=O)NC2CCCCC2)OCCCC[C@H](C)O3)cc1,nt,?,-2,110*,3,2,-29
O=C(Nc1cccc(F)c1)N1CCCCN2[C@H](CO)[C@H](c3ccc(C#Cc4ccccc4)cc3)[C@@H]2C1,nt,68,-1,nt,nt,nt,nt
Cc1ccccc1S(=O)(=O)N1CCCCN2[C@H](CO)[C@@H](c3ccc(-c4cccnc4)cc3)[C@@H]2C1,nt,74,-1,nt,nt,nt,nt
CN1CCN(c2ccc(CNS(=O)(=O)c3cccc4nonc34)cc2)CC1,0,nt,nt,nt,nt,nt,nt
Cn1cnc(S(=O)(=O)N2CCCCN3[C@H](CO)[C@@H](c4ccc(-c5ccccc5)cc4)[C@H]3C2)c1,nt,98*,-1,40,-33,-7,-5
COc1ccc(S(=O)(=O)N(C)C[C@@H]2OCCCC[C@@H](C)Oc3ccc(NS(=O)(=O)c4ccc(F)cc4)cc3C(=O)N([C@@H](C)CO)C[C@@H]2C)cc1,5,112*,0,101*,65,-1,53*
SMILES,IDH1 R132H inh,T cruzi growth-1,GASC1 inh,T cruzi growth-2,T cruzi growth-3,3T3 cytotox,NIH3T3 tox 2
C[C@H](CO)N1C[C@H](C)[C@H](CN(C)S(=O)(=O)c2ccccc2F)Oc2ncc(C#Cc3ccccc3F)cc2C1=O,0,?,-3,106*,69,26,58*
CC(=O)Nc1ccc(NC(=O)CN(c2ccc(C)c(Cl)c2)S(C)(=O)=O)cc1,0,nt,nt,nt,nt,nt,nt
COc1ccc(-c2csc(NC(=O)c3cc(-c4ccc(C)o4)nc4ccccc34)c2C#N)cc1OC,0,nt,nt,nt,nt,nt,nt
CC(C)CC#Cc1ccc2c(c1)O[C@@H](CN(C)C(=O)C1CCOCC1)[C@@H](C)CN([C@H](C)CO)S2(=O)=O,-4,84,-3,nt,nt,nt,nt
COc1ccc(CCNC(=O)c2c(-c3c(F)cccc3Cl)noc2C)cc1OC,0,nt,nt,nt,nt,nt,nt
CCn1c(SCC(=O)Nc2cc(C(F)(F)F)cc(C(F)(F)F)c2)nnc1-c1ccncc1,1,nt,nt,nt,nt,nt,nt
COc1ccccc1NC(=O)N[C@@H]1CC[C@H](CCn2cc(C3(O)CCCC3)nn2)O[C@@H]1CO,-1,109*,0,27,-47,-3,0
CCCC#Cc1ccc2c(c1)O[C@@H](CN(C)C(=O)c1ccccc1)[C@@H](C)CN([C@H](C)CO)S2(=O)=O,0,78,1,nt,nt,nt,nt
O=C(Nc1ccccc1)N1CCCCN2[C@H](C1)[C@H](c1ccc(C#Cc3ccccc3)cc1)[C@@H]2CO,nt,106*,0,104*,45,10,39*
Cc1ccccc1S(=O)(=O)N1CC[C@@H]2[C@H]1c1cc(-c3ccc(F)cc3)ccc1N[C@@H]2CO,nt,39,-1,nt,nt,nt,nt
CC(C)n1nnc(CC(=O)NN)n1,0,nt,nt,nt,nt,nt,nt
Nc1nc(SCc2nnc(Nc3ccccc3)s2)nc2sc3c(c12)CCC3,1,nt,nt,nt,nt,nt,nt
C[C@@H]1CN([C@@H](C)CO)S(=O)(=O)c2ccc(/C=C/c3ccccc3)cc2O[C@H]1CN(C)C(=O)NC1CCCCC1,nt,nt,-1,nt,nt,nt,nt
